Among the data in ChEMBL document CHEMBL3244185, “Synthesis and antiprotozoal activity of 2,5-bis(4-guanylphenyl)furans” (J Med Chem, 1977) are Activity and Survival values, retold here.

Data set [1] deals with Mus musculus. As to the kind of experiment: Toxicity in ICR/HA Swiss mouse infected with Trypanosoma rhodesiense CT assessed as mortality at 160 mg/kg. As to conditions: in vivo. Details: dose 160 mg/kg. The class given is organism-based. In short, it runs like this:
(§1)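 Mice, five per dosage level, each dosed in mg of compound per kg body weight. ΔMST is the increase in mean survival time of treated over untreated infected controls, in days. A cure is a 30-day survival increase over controls, with at most five cures per dose. Deaths attributed to compound toxicity were scored as toxic deaths.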

Data set [2] relates to Mus musculus. As to the kind of experiment: Toxicity in ICR/HA Swiss mouse infected with Trypanosoma rhodesiense CT assessed as mortality at 320 mg/kg. It counts as organism-based. The arrangement: dose 320 mg/kg. As to conditions: in vivo. In short, it runs like this:
as §1

A further data set concerns Plasmodium berghei. Kind of data set: Antimalarial activity against Plasmodium berghei infected in mouse up to 640 mg/kg, sc administered 72 hrs post infection. It counts as functional, organism-based. The arrangement: dose 640 mg/kg. In short, it runs like this:
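Antimalarial screen in P. berghei-infected mice, doses in mg/kg. The read-out is the gain in mean survival time of treated animals over untreated controls. Toxicity is recorded at the dose levels tested.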

Data set [3] deals with Trypanosoma brucei rhodesiense. As to the kind of experiment: Antitrypanosomal activity against Trypanosoma rhodesiense CT infected in ICR/HA Swiss mouse assessed as increase in mean survival time at 40 mg/kg. The class given is functional. In short, it runs like this: as §1
For data set [4], the system named is Trypanosoma brucei rhodesiense. As to the kind of experiment: Antitrypanosomal activity against Trypanosoma rhodesiense CT infected in ICR/HA Swiss mouse assessed as 30-day increase in survival time at 80 mg/kg relative to control. It counts as functional, organism-based. Details: dose 80 mg/kg. The method, boiled down:
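Mice infected with T. rhodesiense, dosed per mg of compound per kg body weight, five mice per dose level. A cure means survival extended 30 days beyond untreated controls, so at most five cures per dose. Non-curative effects are given as ΔMST, the gain in mean survival time in days versus controls. Toxic deaths are flagged separately.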

Data set [5] has as its system Mus musculus. As to the kind of experiment: Toxicity in ICR/HA Swiss mouse infected with Trypanosoma rhodesiense CT assessed as mortality at 640 mg/kg. As to conditions: in vivo. The class given is organism-based. Details: dose 640 mg/kg. The method, boiled down:
as §1

Data set [6] has as its system Trypanosoma brucei rhodesiense. Kind of data set: Antitrypanosomal activity against Trypanosoma rhodesiense CT infected in ICR/HA Swiss mouse assessed as increase in mean survival time at 20 mg/kg. The class given is functional. In short, it runs like this: as §1
Data set [7] relates to Trypanosoma brucei rhodesiense. Kind of data set: Antitrypanosomal activity against Trypanosoma rhodesiense CT infected in ICR/HA Swiss mouse assessed as increase in mean survival time at 5 mg/kg. It counts as functional. In short, it runs like this: as §1
The test system of data set [8] is Mus musculus. As to the kind of experiment: Toxicity in ICR/HA Swiss mouse infected with Trypanosoma rhodesiense CT assessed as mortality at 20 mg/kg. Particulars: in vivo. The class given is organism-based. Details: dose 20 mg/kg. The method, boiled down: as §1
Data set [9] relates to Mus musculus. Kind of data set: Toxicity in ICR/HA Swiss mouse infected with Trypanosoma rhodesiense CT assessed as mortality at 40 mg/kg. Particulars: in vivo. Details: dose 40 mg/kg. The class given is organism-based. In short, it runs like this:
as §1

Data set [10] has as its system Trypanosoma brucei rhodesiense. Kind of data set: Antitrypanosomal activity against Trypanosoma rhodesiense CT infected in ICR/HA Swiss mouse assessed as increase in mean survival time at 2.5 mg/kg. It counts as functional. In short, it runs like this:
as §1

Calls of active or inactive are those of the source. The calls are words filed in the database; no cut-off is given here.

Consider `CN1CCN[C+]1c1ccc(-c2ccc(-c3ccc([C+]4NCCN4C)cc3)o2)cc1.[Cl-].[Cl-]`, for which the Activity entry in the data set on Mus musculus [1], in the data set with Mus musculus [2] and in the data set on Mus musculus [5] was “Toxic” each time. Moreover, the result with Plasmodium berghei was inactive. Also, the Survival in [3] was found to be 5.5 days; in data set [6] it was 1.1 days. Further, the result in [4] was Active.
For the compound `CN1CCCN[C+]1c1ccc(-c2ccc(-c3ccc([C+]4NCCCN4C)cc3)o2)cc1.[Cl-].[Cl-]`, the Activity result with Mus musculus [1], with Mus musculus [8], with Mus musculus [5] and with Mus musculus [9] was “Toxic” in each case. Moreover, the result in the data set with Plasmodium berghei was inactive. Further, the values for the Survival in data set [7] and in data set [10] were 0.7 days and 0.3 days, respectively.
